This is a sample that favours compounds with a hit; in the whole collection about 2% have one here.
GAA850 FXN act: increases GAA850 frataxin promoter reporter activity; HEK293 lucGAA850 FXN promoter luciferase reporter, 24 h; percent of 10 µM SAHA response; hit rate 0.56% among 360,000; activation, % at 6 µM; AID 540364;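 active = activation above the average of all compounds screened plus 3 SD, cutoff fixed separately per campaign, cut at about 7.5% in these data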;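 note: 0% = DMSO wells and 100% = 10 µM SAHA wells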
NR2E3 ag-1: agonists of human NR2E3 nuclear receptor. hit rate 0.35% among 360,000. CHO-S Gal4-NCOR/VP16-NR2E3 two-hybrid, luciferase. Q9Y5X4. AID 602229. inhibition of corepressor binding, % at 3.98 µM;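 active = inhibition above the mean of all tested compounds plus 3 SD, cut at about 70% in these data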;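 note: 0% = DMSO with NR2E3 transfected cells and 100% = cells lacking NR2E3 construct; higher means lower luciferase signal from less NR2E3 corepressor binding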
Target sequence (Q9Y5X4 whole entry, looked up, the tested form may be a part): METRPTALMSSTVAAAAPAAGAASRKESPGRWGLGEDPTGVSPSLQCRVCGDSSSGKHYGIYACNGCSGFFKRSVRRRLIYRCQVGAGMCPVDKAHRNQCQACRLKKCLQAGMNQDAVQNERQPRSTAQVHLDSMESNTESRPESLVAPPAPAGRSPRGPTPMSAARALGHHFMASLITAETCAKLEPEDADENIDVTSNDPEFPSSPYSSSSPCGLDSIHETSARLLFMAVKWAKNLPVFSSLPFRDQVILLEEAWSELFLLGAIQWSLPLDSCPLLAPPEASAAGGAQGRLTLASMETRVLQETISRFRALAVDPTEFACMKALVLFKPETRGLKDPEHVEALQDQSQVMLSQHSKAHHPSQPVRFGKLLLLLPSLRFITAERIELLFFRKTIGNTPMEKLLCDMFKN
Myeloid diff 2: myeloid differentiation induction; ER-HoxA9 myeloid progenitors, lysozyme-GFP differentiation, flow cytometry; calls only at 10 µM; hit rate 1% among 360,000;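 active = normalized GFP-positive differentiation at or above the plate's own cutoff, the solvent-only control mean plus 3 SD; inconclusive = no clear call, values can overlap the other calls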;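 note: cells exposed to compound for four days before flow analysis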
NR2E3 ag-2: agonists of human nuclear receptor NR2E3; Q9Y5X4; inhibition of corepressor binding, % at 4.78 µM; hit rate 0.12% among 320,000; GST-NR2E3/biotin-RetCOR TR-FRET, 1536-well; AID 2300;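 active = percent inhibition above the cutoff of mean plus 3 SD of all tested compounds, set per screening campaign, cut at about 20% in these data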;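 note: 0% = DMSO wells and 100% = biotin wells as full block of FRET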
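Assay system: NR2E3–RetCOR corepressor complex. Quantity: 1.35 nM GST-NR2E3. Buffer or medium: pH 7.5 Tris-based buffer. Reagent: biotinylated RetCOR corepressor at 7 nM final. Schedule: 5 h at 4 °C. Detection: TR-FRET, emission read at 617 and 671 nm. Replicates: one well per compound, singlicate testing.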
T cell modulator: modulates CD8 T cell binding to vesicles; 2C CD8+ T cell-vesicle binding, flow cytometry; active compounds read low; response (vesicle binding), % at 7 µM; hit rate 0.068% among 330,000;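 active = response, share of CD8 T cells binding vesicles, and their 90th percentile fluorescence all below set limits, cut at about 80% in these data, passing the limit was not always enough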;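 note: values below 100% mean blocked vesicle binding to the CD8+ T cells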
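Read-out – percent CD8+ FL2 mean versus row control · System – murine 2C transgenic CD8+ T lymphocytes · Times – 1.5 h cell–vesicle binding at 37 °C, then 20 min icy labelling · Control set – naked vesicles low, QL9 vesicles with vehicle high · Detection – cytometric PE anti-B7-1 and Alexa647 anti-CD8 signals after 1% paraformaldehyde fixation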
Active calls of the source: *; i = inactive; u = inconclusive; x = no result given; + = active, no number.

SMILES | GAA850 FXN act | NR2E3 ag-1 | Myeloid diff 2 | NR2E3 ag-2 | T cell modulator
COC(=O)[C@]12CCCCC=C1N(Cc1ccc3c(c1)OCO3)C(=O)[C@H](CC(=O)NCc1ccc(C)o1)C2 | x | x | i | x | x
O=c1[nH]c2ccccc2nc1Cc1ccccc1 | 0 | -4 | i | -1 | 265
O=C1NC(=S)S/C1=C/c1ccc(N2CCOCC2)o1 | -2 | -5 | + | -1 | i
CC(Oc1ccccc1)C(=O)NNC(=O)c1cccs1 (stereo not given) | 0 | -56 | + | 0 | 136
COCCNC(=S)N/N=C(\C)c1ccccc1OC | 1 | -8 | i | 3 | 184
O=C(Nc1ccccc1N1CCCC1)c1ccc([N+](=O)[O-])o1 | 1 | 20 | + | -4 | 216
O=C(NCc1ccccc1)C1Cc2c(-c3ccc4c(c3)OCO4)ccnc2O1 (stereo not given) | -2 | 28 | x | x | x
O=C(NC1CC1)c1cccc2c1C(=O)c1ccc(N3CCC(Cc4ccccc4)CC3)cc1S2(=O)=O | -1 | -20 | i | x | 192
Cc1ccc(S(=O)ONc2cccc(NOS(=O)c3ccc(C)cc3)c2)cc1 (stereo not given) | 0 | -17 | i | x | x
CCOC(=O)c1ccccc1NC(=O)COC(=O)c1cc([N+](=O)[O-])ccc1N1CCOCC1 | 3 | 28 | i | 0 | 116
Cn1c(N)c(C(=O)COC(=O)CCc2ccccc2)c(=O)n(C)c1=O | 0 | -4 | + | -3 | 264
O=C(Nc1ccc(-c2noc(COc3ccccc3Cl)n2)cc1)c1ccco1 | 5 | -76 | + | -4 | 230
COc1cccc(-n2nnnc2SCC(=O)Nc2nc3c(s2)CCCC3)c1 | 4 | 10 | i | 0 | 444
CN(C)CCNC(=O)c1ccc(Cl)s1 | -3 | 10 | + | 1 | 381
COC(=O)[C@H]1[C@H]2C[C@@H]3c4[nH]c5cc(OC)ccc5c4CCN3C[C@H]2C[C@@H](OC(=O)/C=C/c2cc(OC)c(OC)c(OC)c2)[C@@H]1OC | -6 | 2 | i | 3 | 188
CCCNC(=O)C1(C)CCCN(Cc2ccc(Oc3ccccc3)cc2)C1 (stereo not given) | -1 | -2 | i | x | x
Cc1ccccc1S(=O)(=O)N(C)C[C@H]1OCc2cnnn2CCCC(=O)N([C@H](C)CO)C[C@H]1C | -2 | 14 | + | x | x
CC(C)N1CCc2c(sc(NC(=O)c3ccco3)c2C(N)=O)C1 | 2 | -8 | + | 0 | 396
COc1ccc(NS(=O)(=O)c2cc([N+](=O)[O-])ccc2N/N=C/c2c(C)[nH]c3ccccc23)cc1 | -1 | -14 | + | x | x
c1ccc(-c2nc(NCc3cccnc3)c3ccccc3n2)cc1 | 4 | -32 | i | 3 | 281
COCCNCCCOc1ccc(C)cc1Br | 0 | 10 | i | 3 | 563
Cc1cnc(NC(=O)c2sc(Nc3ccccc3)nc2N)o1 | 3 | -83 | i | 0 | 290
CCCN(CCC)CC(O)Cn1cc(/C=C/C(=O)c2cccs2)c2ccccc21 (stereo not given) | -3 | -16 | + | 0 | 307
COc1ccc(Cl)cc1NC(=O)C1CCCO1 (stereo not given) | 1 | -1 | i | 2 | 265
Cc1nc(C)c(C(=O)OCC(=O)Nc2ccccc2SCC#N)s1 | 0 | -39 | + | 0 | 196
SMILES | GAA850 FXN act | NR2E3 ag-1 | Myeloid diff 2 | NR2E3 ag-2 | T cell modulator
CCCCOC(=O)c1ccc(-c2ccc(/C=N/NC(=S)NCC)o2)cc1 | 2 | -58 | + | 2 | 259
Cc1cccc(NC(=O)c2ccc([N+](=O)[O-])o2)c1C | 1 | 2 | + | -4 | 228
O=C(Nn1cnnc1)c1cc2c(s1)CCCC2 | -3 | -18 | i | -5 | 328
COC(=O)c1ccccc1NC(=O)[C@@H]1CCC(=O)N1C1OC(=O)c2c1ccc(OC)c2OC (stereo not given in full) | 1 | 5 | + | 4 | 156
Cc1nn(Cc2c(Cl)cccc2Cl)c(C)c1NC(=O)c1sc2ccccc2c1Cl | -3 | -8 | i | 0 | 185
NC(N)=NN=C1c2ccccc2-c2ccccc21 | 0 | -19 | + | -1 | 57
